Assay results published in ChEMBL document CHEMBL4138145, “Cyclic Cystine-Bridged Peptides from the Marine Sponge Clathria basilana Induce Apoptosis in Tumor Cells and Depolarize the Bacterial Cytoplasmic Membrane” (J Nat Prod, 2017).
The source made the active and inactive calls. The rule behind the calls is not given here. Where a SMILES comes first, the peptide text is derived from it. Bridges are numbered along the chain shown (N, C = ends). [ ]: non-standard residue; d: D form. The star is where a group is joined. Ileψ(thiazoline)Cys = CC[C@H](C)[C@H](N)C1=N[C@H](C(=O)*)CS1; pGlu = O=C1CC[C@@H](C(=O)O)N1; dOrn = NCCC[C@@H](N)C(=O)O; X2 = C(=C\c1ccccc1)/N*; X4 = C(=C/c1ccccc1)/N*

Tests used:
Acinetobacter baumannii = experiment: Antimicrobial activity against Acinetobacter baumannii isolate 09987 after 16 to 20 hrs by broth micro dilution method; format: functional, organism-based
Procedure, shortened: (§1)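 Broth microdilution per CLSI in cation-adjusted Mueller-Hinton broth. Inoculum made by direct colony suspension, 5 × 10^5 CFU/mL final, added to serial 2-fold compound dilutions. Plates kept 16–20 h at 37 °C in ambient air. MIC is the lowest concentration with no visible growth. Strains are ATCC CLSI quality-control strains; A. baumannii 09987 is a Bonn clinical isolate.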

Klebsiella pneumoniae = experiment: Antimicrobial activity against Klebsiella pneumoniae after 16 to 20 hrs by broth micro dilution method; format: functional, organism-based; procedure, shortened: as §1
Pseudomonas aeruginosa = experiment: Antimicrobial activity against Pseudomonas aeruginosa after 16 to 20 hrs by broth micro dilution method; format: functional, organism-based; procedure, shortened: as §1
A2780 = experiment: Cytotoxicity against human A2780 cells assessed as reduction in cell viability up to 10 uM after 72 hrs by MTT assay; format: functional, cell-based
Procedure, shortened: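 A2780 ovarian carcinoma cells were grown in RPMI-1640 with 10% FBS, penicillin and streptomycin, about 9000 cells/well, preincubated overnight. Increasing compound concentrations were applied for 72 h, then MTT was added. Absorbance read at 544 nm minus the 690 nm reference.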

Escherichia coli = experiment: Antimicrobial activity against Escherichia coli after 16 to 20 hrs by broth micro dilution method; format: functional, organism-based; procedure, shortened: as §1
Homo sapiens = species: Homo sapiens; experiment: Cytotoxicity against human Jurkat 16 cells assessed as reduction in cell viability up to 10 uM after 24 hrs by MTT assay; format: functional, cell-based
Procedure, shortened: (§2)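 Suspension cells at 5 × 10^5 cells/mL, exposed 24 h to varying compound concentrations; 0.1% v/v DMSO as negative control. MTT added to 1 mg/mL final for 60 min, cells pelleted, formazan extracted in DMSO for 25 min at rt, A570 read with 650 nm reference. Viability relative to DMSO set at 100%; IC50 from fitted curves.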

NOMO-1 = experiment: Cytotoxicity against human NOMO1 cells assessed as reduction in cell viability up to 10 uM after 24 hrs by MTT assay; format: functional, cell-based; procedure, shortened: as §2
[1] = system: Mycobacterium tuberculosis; experiment: Antimicrobial activity against Mycobacterium tuberculosis H37Rv up to 100 uM after 5 days by resazurin dye based assay; format: functional, organism-based
Procedure, shortened: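 M. tuberculosis H37Rv was grown aerobically at 37 °C in Middlebrook 7H9 with ADS enrichment, 0.5% glycerol and 0.05% tyloxapol, then precultured to log phase (OD600 0.5−1). Cells were seeded at 1 × 10^5 per well on 2-fold dilutions over 100−0.78 μM and held 5 days at 37 °C. Resazurin was added for 16 h at ambient temperature, then cells were formalin-fixed and fluorescence read (ex 540, em 590 nm). Growth is relative to rifampicin (0%) and DMSO (100%).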

Klebsiella aerogenes = experiment: Antimicrobial activity against Enterobacter aerogenes after 16 to 20 hrs by broth micro dilution method; format: functional, organism-based; procedure, shortened: as §1
HL-60 = experiment: Cytotoxicity against human HL60 cells assessed as reduction in cell viability up to 10 uM after 24 hrs by MTT assay; format: functional, cell-based; procedure, shortened: as §2
Ramos = experiment: Cytotoxicity against human Ramos cells assessed as reduction in cell viability up to 10 uM after 24 hrs by MTT assay; format: functional, cell-based; procedure, shortened: as §2
Bacillus subtilis [2] = experiment: Induction of translation arrest in Bacillus subtilis isolate 1S34 assessed as increase in bmrC promoter activity at 30 ug after 14 to 18 hrs by beta-galactosidase reporter gene assay; format: functional, organism-based
Procedure, shortened: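 The bmrC promoter reporter in B. subtilis 1S34 was embedded at 3 × 10^7 CFU/mL in Belitzky minimal medium soft agar containing X-Gal (150 μg/mL). Test compounds were spotted, with reference antibiotic discs as positive controls. Plates were incubated at 37 °C and read for promoter-driven β-galactosidase induction.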

Bacillus subtilis [3] = experiment: Induction of cell envelope stress in Bacillus subtilis isolate 1S34 assessed as increase in liaI promoter activity at 30 ug after 14 to 18 hrs by beta-galactosidase reporter gene assay; format: functional, organism-based
Procedure, shortened: (§3)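 B. subtilis 1S34 β-galactosidase promoter reporters were grown in LB with spectinomycin (50 μg/mL) to stationary phase. Cells were set at 3 × 10^7 CFU/mL in LB soft agar (0.7%) containing X-Gal (150 μg/mL). Test compounds were spotted on the plates, with reference antibiotic discs as positive controls. Plates were incubated 14−18 h at 30 °C and read for promoter induction (blue colour).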

Bacillus subtilis [4] = experiment: Induction of RNA damage in Bacillus subtilis isolate 1S34 assessed as increase in helD promoter activity at 30 ug after 14 to 18 hrs by beta-galactosidase reporter gene assay; format: functional, organism-based; procedure, shortened: as §3
Bacillus subtilis [5] = experiment: Induction of DNA damage in Bacillus subtilis isolate 1S34 assessed as increase in yorB promoter activity at 30 ug after 14 to 18 hrs by beta-galactosidase reporter gene assay; format: functional, organism-based; procedure, shortened: as §3
Bacillus subtilis [6] = experiment: Induction of cell envelope stress in Bacillus subtilis isolate 1S34 assessed as increase in ypuA promoter activity at 30 ug after 14 to 18 hrs by beta-galactosidase reporter gene assay; format: functional, organism-based; procedure, shortened: as §3
Bacillus subtilis [7] = experiment: Induction of cell envelope stress in Bacillus subtilis isolate 1S34 assessed as increase in liaI promoter activity at 10 ug after 14 to 18 hrs by beta-galactosidase reporter gene assay; format: functional, organism-based
Procedure, shortened: (§4)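 Agar-based β-galactosidase promoter-reporter assay. B. subtilis 1S34 grown to stationary phase in LB with spectinomycin 50 μg/mL, then set at 3 × 10^7 CFU/mL in LB soft agar (0.7%) containing X-Gal 150 μg/mL. Test compounds spotted at 20 nmol; reference antibiotics given on paper discs (5–30 μg). Plates read for promoter induction after 14–18 h at 30 °C.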

Bacillus subtilis [8] = experiment: Induction of DNA damage in Bacillus subtilis isolate 1S34 assessed as increase in yorB promoter activity at 10 ug after 14 to 18 hrs by beta-galactosidase reporter gene assay; format: functional, organism-based; procedure, shortened: as §4
Bacillus subtilis [9] = experiment: Induction of RNA damage in Bacillus subtilis isolate 1S34 assessed as increase in helD promoter activity at 10 ug after 14 to 18 hrs by beta-galactosidase reporter gene assay; format: functional, organism-based; procedure, shortened: as §4
Bacillus subtilis [10] = experiment: Induction of cell envelope stress in Bacillus subtilis isolate 1S34 assessed as increase in ypuA promoter activity at 10 ug after 14 to 18 hrs by beta-galactosidase reporter gene assay; format: functional, organism-based; procedure, shortened: as §4
Bacillus subtilis [11] = experiment: Induction of translation arrest in Bacillus subtilis isolate 1S34 assessed as increase in bmrC promoter activity at 10 ug after 14 to 18 hrs by beta-galactosidase reporter gene assay; format: functional, organism-based
Bacillus subtilis [12] = experiment: Induction of DNA damage in Bacillus subtilis isolate 1S34 assessed as increase in yorB promoter activity at 5 ug after 14 to 18 hrs by beta-galactosidase reporter gene assay; format: functional, organism-based; procedure, shortened: as §4
Bacillus subtilis [13] = experiment: Induction of RNA damage in Bacillus subtilis isolate 1S34 assessed as increase in helD promoter activity at 5 ug after 14 to 18 hrs by beta-galactosidase reporter gene assay; format: functional, organism-based; procedure, shortened: as §4
Bacillus subtilis [14] = experiment: Induction of cell envelope stress in Bacillus subtilis isolate 1S34 assessed as increase in ypuA promoter activity at 5 ug after 14 to 18 hrs by beta-galactosidase reporter gene assay; format: functional, organism-based; procedure, shortened: as §4
Bacillus subtilis [15] = experiment: Induction of cell envelope stress in Bacillus subtilis isolate 1S34 assessed as increase in liaI promoter activity at 5 ug after 14 to 18 hrs by beta-galactosidase reporter gene assay; format: functional, organism-based; procedure, shortened: as §4
Bacillus subtilis [16] = experiment: Induction of translation arrest in Bacillus subtilis isolate 1S34 assessed as increase in bmrC promoter activity at 5 ug after 14 to 18 hrs by beta-galactosidase reporter gene assay; format: functional, organism-based

Row | SMILES | Activity (Acinetobacter baumannii) | Activity (Klebsiella pneumoniae) | Activity (Pseudomonas aeruginosa) | Activity (A2780) | Activity (Escherichia coli) | Activity (Homo sapiens) | Activity (NOMO-1) | Activity [1] | Activity (Klebsiella aerogenes) | Activity (HL-60) | Activity (Ramos) | other results
1 | CC(C)[C@H](N)C(=O)N/C=C/c1ccccc1 | inactive | inactive | inactive | inactive | inactive | inactive | inactive | inactive | inactive | inactive | inactive | –
2 | CN[C@H](CC(C)C)C(=O)N[C@H]1C(=O)N[C@@H](CC(N)=O)C(=O)N[C@H]2C(=O)N[C@H]3C(=O)N[C@H](C(=O)N[C@H](C(=O)O)c4cc(O)cc(O)c4-c4cc3ccc4O)[C@H](O)c3ccc(c(Cl)c3)Oc3cc2cc(c3O[C@@H]2O[C@H](CO)[C@@H](O)[C@H](O)[C@H]2O[C@H]2C[C@](C)(N)[C@H](O)[C@H](C)O2)Oc2ccc(cc2Cl)[C@H]1O | – | – | – | – | – | – | – | – | – | – | – | Activity (Bacillus subtilis [2]): Active; Activity (Bacillus subtilis [3]): Active; Activity (Bacillus subtilis [4]): Active; Activity (Bacillus subtilis [5]): Active; Activity (Bacillus subtilis [6]): Active
3 | CO[C@H]1/C=C/O[C@@]2(C)Oc3c(C)c(O)c4c(O)c(c(/C=N/N5CCN(C)CC5)c(O)c4c3C2=O)NC(=O)/C(C)=C\C=C\[C@H](C)[C@H](O)[C@@H](C)[C@@H](O)[C@@H](C)[C@H](OC(C)=O)[C@@H]1C | – | – | – | – | – | – | – | – | – | – | – | Activity (Bacillus subtilis [2]): Active; Activity (Bacillus subtilis [3]): Active; Activity (Bacillus subtilis [4]): Active; Activity (Bacillus subtilis [5]): Active; Activity (Bacillus subtilis [6]): Active
4 | O=C(N[C@H](CO)[C@H](O)c1ccc([N+](=O)[O-])cc1)C(Cl)Cl | – | – | – | – | – | – | – | – | – | – | – | Activity (Bacillus subtilis [7]): Active; Activity (Bacillus subtilis [8]): Active; Activity (Bacillus subtilis [9]): Active; Activity (Bacillus subtilis [10]): Active; Activity (Bacillus subtilis [11]): Active
5 | O=C(O)c1cn(C2CC2)c2cc(N3CCNCC3)c(F)cc2c1=O | – | – | – | – | – | – | – | – | – | – | – | Activity (Bacillus subtilis [12]): Active; Activity (Bacillus subtilis [13]): Active; Activity (Bacillus subtilis [14]): Active; Activity (Bacillus subtilis [15]): Active; Activity (Bacillus subtilis [16]): Active
6 | CC(C)C[C@@H]1NC(=O)[C@@H]2CCCN2C(=O)[C@@H]2CCCN2C(=O)[C@@H](NC(=O)[C@@H]2CCC(=O)N2)CSSC[C@@H](C(=O)N2CCC[C@H]2C(N)=O)NC1=O ([pGlu]CPPLCP-NH2; disulfide 2-6) | inactive | inactive | inactive | inactive | inactive | inactive | inactive | inactive | inactive | inactive | inactive | –
7 | CC[C@H](C)[C@H](NC(=O)[C@@H]1CCC(=O)N1)C(=O)N[C@@H](CC(C)C)C(=O)N[C@H]1CSSC[C@@H](C(=O)N/C=C/c2ccccc2)NC(=O)[C@H](Cc2ccccc2)NC(=O)[C@@H]2CCCN2C(=O)[C@@H]2CCCN2C1=O ([pGlu]ILCPPFC-X2; disulfide 4-8) | inactive | inactive | inactive | inactive | inactive | inactive | inactive | inactive | inactive | inactive | inactive | –
8 | CC[C@H](C)[C@H](NC(=O)[C@@H]1CCC(=O)N1)C(=O)N[C@@H](CC(C)C)C(=O)N[C@H]1CSSC[C@@H](C(=O)N/C=C\c2ccccc2)NC(=O)[C@H](Cc2ccccc2)NC(=O)[C@@H]2CCCN2C(=O)[C@@H]2CCCN2C1=O ([pGlu]ILCPPFC-X4; disulfide 4-8) | – | – | – | inactive | – | inactive | inactive | – | – | inactive | inactive | –
9 | CC[C@H](C)[C@H](N)C1=N[C@H](C(=O)N[C@@H](CC(C)C)C(=O)N[C@H](CCC(=O)O)C(=O)N[C@H](C(=O)N[C@H]2CCCCNC(=O)[C@H](CC(N)=O)NC(=O)[C@@H](CC(=O)O)NC(=O)[C@H](Cc3cnc[nH]3)NC(=O)[C@@H](Cc3ccccc3)NC(=O)[C@H]([C@@H](C)CC)NC(=O)[C@@H](CCCN)NC2=O)[C@@H](C)CC)CS1 ({Ileψ(thiazoline)Cys}-L[dE]IK[dOrn]I[dF]H[dD]N; lactam 4-C) | – | – | – | – | – | – | – | – | – | – | – | Activity (Bacillus subtilis [7]): Active; Activity (Bacillus subtilis [8]): Active; Activity (Bacillus subtilis [9]): Active; Activity (Bacillus subtilis [10]): Active; Activity (Bacillus subtilis [11]): Active
